# Measured values collected from several papers.
# Each line is one published result; the experiments were not run side by side.
# ADRA2A: Alpha-2A adrenergic receptor (ADRA2A, Homo sapiens, UniProt P08913)
# SLC18A2: Synaptic vesicular amine transporter (SLC18A2, Homo sapiens, UniProt Q05940)
# LATS1: Serine/threonine-protein kinase LATS1 (LATS1, Homo sapiens, UniProt O95835)
SMILES,target,assay,setting,endpoint,result
Cc1cc(Oc2ncccc2CN2CCN(c3ccccc3Br)CC2)ccc1-c1c(C)c(=O)[nH]c(=O)n1C,ADRA2A,"ligand displacement, radioligand",,Ki,0.135 µM
Cc1ccccc1N1CCN(CCc2nnc3n2CCCC3)CC1,SLC18A2,"transporter uptake, inhibitor",,IC50,0.566 µM
CC(C)(C(=O)O)c1ccc(C(O)CCCN2CCC(C(O)(c3ccccc3)c3ccccc3)CC2)cc1 (stereo not drawn),"Carbonic anhydrase 1 (CA1, Homo sapiens, UniProt P00915)","enzyme activity, inhibitor, absorbance",pH 7.4,IC50,19.3 µM
Cc1cc(-c2ccnc3[nH]cc(F)c23)cc(F)c1[C@@]1(O)[C@H](C)CN(C(=O)CN)C[C@@H]1C,LATS1,"binding, TR-FRET",,Kd,0.0009 µM
O=C(CCCN1CCC(O)(c2ccc(Br)cc2)CC1)c1ccc(F)cc1,SLC18A2,"transporter uptake, inhibitor",,IC50,0.092 µM
OC1(c2ccc(-c3ccnc4[nH]cc(F)c34)cc2)CCCNC1 (stereo not drawn),LATS1,"enzyme activity, inhibitor, radiometric",,IC50,0.026 µM
CN(C)CCCN1c2ccccc2Sc2ccc(Cl)cc21,SLC18A2,"transporter uptake, inhibitor",,IC50,3.4 µM
Cc1cc(Oc2ncccc2CN2CCN(c3cccc(Cl)c3Cl)CC2)ccc1-c1c(C)c(=O)[nH]c(=O)n1C,ADRA2A,"ligand displacement, radioligand",,Ki,0.214 µM
CC(C)(C)NC(=O)C1CCN(Cc2cccc(NC(=O)c3ccc(F)cc3)c2)CC1,"Atypical chemokine receptor 3 (ACKR3, Homo sapiens, UniProt P25106)","β-arrestin recruitment, agonist, luciferase",,EC50,0.01 µM
O=C(O)c1cc2ccc(C#CC3(O)CCCCC3)cc2n1-c1ccccc1,"Microphthalmia-associated transcription factor (Homo sapiens, UniProt O75030)","binding, ITC",,Kd,13.4 µM
CC(C)C[C@H](NC(=O)[C@H](CC(C)C)NC(=O)[C@H](Cc1c[nH]c2ccccc12)NC(=O)[C@H](CCC(N)=O)NC(=O)[C@@H](NC(=O)[C@H](Cc1ccccc1)NC(=O)[C@H](CC(=O)O)NC(=O)[C@H](CCC(N)=O)NC(=O)[C@H](C)NC(=O)[C@H](C)NC(=O)[C@H](CCCNC(=N)N)NC(=O)[C@H](CCC(=O)O)NC(=O)[C@H](CC(=O)O)NC(=O)[C@H](CC(C)C)NC(=O)[C@H](Cc1ccc(O)cc1)NC(=O)[C@H](CCCCN)NC(=O)[C@H](CO)NC(=O)[C@H](Cc1ccc(O)cc1)NC(=O)[C@H](CC(=O)O)NC(=O)[C@H](CO)NC(=O)[C@@H](NC(=O)[C@H](Cc1ccccc1)NC(=O)[C@@H](NC(=O)CNC(=O)[C@H](CCC(N)=O)NC(=O)C(C)(C)NC(=O)[C@@H](N)Cc1c[nH]cn1)[C@@H](C)O)[C@@H](C)O)C(C)C)C(=O)N[C@@H](CC(=O)O)C(=O)NCC(=O)NCC(=O)N1CCC[C@H]1C(=O)N[C@@H](CO)C(=O)N[C@@H](CC(C)C)C(=O)N[C@@H](CCCNC(=N)N)C(=O)N[C@@H](Cc1c[nH]cn1)C(=O)N[C@@H](Cc1ccc(O)cc1)C(=O)N[C@@H](CC(C)C)C(=O)N[C@@H](CC(N)=O)C(=O)N[C@@H](CC(C)C)C(=O)N[C@H](C(=O)N[C@H](C(=O)N[C@@H](CCCNC(=N)N)C(=O)N[C@@H](CCC(N)=O)C(=O)N[C@@H](CCCNC(=N)N)C(=O)N[C@@H](Cc1ccc(O)cc1)C(N)=O)[C@@H](C)O)C(C)C,"Gastric inhibitory polypeptide receptor (GIPR, Homo sapiens, UniProt P48546)","reporter gene, agonist, luciferase",,EC50,0.00028 µM
O=C1Cc2cc(CCN3CCN(c4nsc5ccccc45)CC3)c(Cl)cc2N1,SLC18A2,"transporter uptake, inhibitor, radiometric",cell membranes,IC50,0.015 µM
Cc1cc(Oc2ncccc2CN2CCN(Cc3ccc(F)cc3)CC2)ccc1-c1c(C)c(=O)[nH]c(=O)n1C,ADRA2A,"ligand displacement, radioligand",,Ki,2.21 µM
CC1CNCCC1(O)c1ccc(-c2ccnc3[nH]cc(F)c23)cc1 (stereo not drawn),LATS1,"enzyme activity, inhibitor, radiometric",,IC50,0.0098 µM
Cc1cc(Oc2ncccc2CN2CCN(c3ncccc3C(F)(F)F)CC2)ccc1-c1c(C)c(=O)[nH]c(=O)n1C,ADRA2A,"ligand displacement, radioligand",,Ki,0.0474 µM
CC(C)NCC(O)COc1ccc(COCCOC(C)C)cc1 (stereo not drawn),SLC18A2,"transporter uptake, inhibitor",,IC50,7.54 µM
O=C(Nc1c[nH]nc1-c1nc2cc(CN3CCOCC3)ccc2[nH]1)NC1CC1,LATS1,"enzyme activity, inhibitor, radiometric",,IC50,0.073 µM
Cc1cc(Oc2ncccc2CN2CCN(c3ccccc3)CC2)ccc1-c1c(C)c(=O)[nH]c(=O)n1C,ADRA2A,"cAMP, agonist, luciferase",,EC50,10.7 µM
Nc1nc2c(ncn2COCCO)c(=O)[nH]1,"Carbonic anhydrase 2 (CA2, Homo sapiens, UniProt P00918)","enzyme activity, inhibitor, absorbance",pH 7.4,IC50,13.8 µM
COc1ccc(CN=c2[nH]c(N3CCC[C@H]3CO)ncc2C(=O)NCc2ncccn2)cc1Cl,SLC18A2,"transporter uptake, inhibitor",,IC50,9.67 µM
Cc1cc(Oc2ncccc2CN2CCN(c3cccc(F)c3)CC2)ccc1-c1c(C)c(=O)[nH]c(=O)n1C,ADRA2A,"ligand displacement, radioligand",,Ki,0.0887 µM
